Calls of active or inactive are those of the source. No cut-off for these calls is given here.
Assays:
HepG2 = assay: Cytotoxicity against human HepG2 cells assessed as cell viability after 48 hrs by MTT assay; format: functional, cell-based; details: HepG2, 48 h
Method in brief: (§1)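 Cells were trypsinized, seeded in 96-well plates at 2 × 10³ cells/well and grown for 24 h. Medium was then replaced with compound solutions (in DMSO, range from 0.1) for 48 h, and viability was read by MTT. Cancer lines were grown in RPMI 1640 + 10% FCS. IC50 from 3 independent experiments, each in triplicate.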

MGC-803 [1] = assay: Cytotoxicity against human MGC803 cells assessed as cell viability after 48 hrs by MTT assay; format: functional, cell-based; details: MGC-803, 48 h; method in brief: as §1
NCI-H460 = assay: Cytotoxicity against human NCI-H460 cells assessed as cell viability after 48 hrs by MTT assay; format: functional, cell-based; details: NCI-H460, 48 h; method in brief: as §1
A-375 = assay: Cytotoxicity against human A375 cells assessed as cell viability after 48 hrs by MTT assay; format: functional, cell-based; details: A-375, 48 h; method in brief: as §1
MGC-803 [2] = assay: Cytotoxicity against human MGC803 cells assessed as cell viability at 1 to 10 uM after 48 hrs by MTT assay; format: functional, cell-based
[3] = tested on: Cellular tumor antigen p53 (Homo sapiens), P04637 [UNDEFINED MUTATION]; assay: Inhibition of P53 mutant phosphorylation at s392 in human MGC803 cells at 1 to 10 uM after 24 hrs by Western blot analysis; format: cell-based; details: MGC-803
Chain of Cellular tumor antigen p53 (Homo sapiens), P04637 [UNDEFINED MUTATION] (P04637 whole entry, looked up, change not shown): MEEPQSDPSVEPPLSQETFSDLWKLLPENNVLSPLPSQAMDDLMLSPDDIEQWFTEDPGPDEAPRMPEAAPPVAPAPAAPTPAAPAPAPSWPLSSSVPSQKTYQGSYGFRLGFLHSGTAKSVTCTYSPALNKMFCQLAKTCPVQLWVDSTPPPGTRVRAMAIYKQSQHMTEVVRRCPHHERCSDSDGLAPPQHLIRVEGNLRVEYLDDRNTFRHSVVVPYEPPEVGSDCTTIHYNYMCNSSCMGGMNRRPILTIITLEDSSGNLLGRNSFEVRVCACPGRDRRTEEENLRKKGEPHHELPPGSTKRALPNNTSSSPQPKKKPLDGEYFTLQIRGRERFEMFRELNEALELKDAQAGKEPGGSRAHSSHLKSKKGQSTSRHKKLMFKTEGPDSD
Method in brief: (§2)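 MGC-803 cells, 3 × 10⁵ per well of a 6-well plate, exposed to compound for 24 h. Cells were washed in ice-cold PBS and lysed in sample buffer, then run on SDS-PAGE and transferred to nitrocellulose. Blots were probed with primary antibodies and […] anti-rabbit IgG and developed by ECL.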

[4] = tested on: Cellular tumor antigen p53 (Homo sapiens), P04637 [UNDEFINED MUTATION]; assay: Inhibition of P53 mutant acetylation at k373 in human MGC803 cells at 1 to 10 uM after 24 hrs by Western blot analysis; format: cell-based; details: MGC-803; method in brief: as §2
MGC-803 [5] = assay: Cell cycle arrest in human MGC803 cells assessed as accumulation at S phase at 10 uM after 48 hrs by propidium iodide staining-based FACS analysis relative to control; format: functional
MGC-803 [6] = assay: Cell cycle arrest in human MGC803 cells assessed as accumulation at S phase at 1 uM after 48 hrs by propidium iodide staining-based FACS analysis relative to control; format: functional
MGC-803 [7] = assay: Cell cycle arrest in human MGC803 cells assessed as accumulation at G0/G1 phase at 1 uM after 48 hrs by propidium iodide staining-based FACS analysis relative to control; format: functional
MGC-803 [8] = assay: Cell cycle arrest in human MGC803 cells assessed as accumulation at G2/M phase at 1 uM after 48 hrs by propidium iodide staining-based FACS analysis relative to control; format: functional
MGC-803 [9] = assay: Cell cycle arrest in human MGC803 cells assessed as accumulation at sub G1 phase at 1 uM after 48 hrs by propidium iodide staining-based FACS analysis relative to control; format: functional
MGC-803 [10] = assay: Cell cycle arrest in human MGC803 cells assessed as accumulation at G2/M phase at 10 uM after 48 hrs by propidium iodide staining-based FACS analysis relative to control; format: functional
MGC-803 [11] = assay: Cell cycle arrest in human MGC803 cells assessed as accumulation at G0/G1 phase at 10 uM after 48 hrs by propidium iodide staining-based FACS analysis relative to control; format: functional
MGC-803 [12] = assay: Cell cycle arrest in human MGC803 cells assessed as accumulation at sub G1 phase at 10 uM after 48 hrs by propidium iodide staining-based FACS analysis relative to control; format: functional

Row | SMILES | IC50 (HepG2) [µM] | IC50 (MGC-803 [1]) [µM] | IC50 (NCI-H460) [µM] | IC50 (A-375) [µM] | also measured
1 | COc1ccc(/C=C/c2nc3cc(Cl)ccc3c(=O)n2CCCN(C)C)cc1OC | > 20 | > 20 | > 20 | > 20 | –
2 | CN(C)CCn1c(/C=C/c2ccc(F)cc2)nc2ccccc2c1=O | > 20 | > 20 | > 20 | > 20 | –
3 | CCCCn1c(/C=C/c2ccccc2Br)nc2ccccc2c1=O | > 20 | > 20 | > 20 | > 20 | –
4 | COc1ccc(/C=C/c2nc3ccccc3c(=O)n2CCN(C)C)cc1OC | > 20 | > 20 | > 20 | > 20 | –
5 | CN(C)CCCn1c(/C=C/c2ccccc2Br)nc2ccccc2c1=O | 5.06 | 14.6 | 6.54 | 8.41 | –
6 | CCCCn1c(/C=C/c2cccc(O)c2)nc2ccccc2c1=O | > 20 | > 20 | > 20 | > 20 | –
7 | COc1cc2nc(/C=C/c3ccc(F)cc3)n(CCCN(C)C)c(=O)c2cc1OC | > 20 | > 20 | > 20 | – | Activity (MGC-803 [2]): inactive; inhibition [3]: inactive; inhibition [4]: inactive
8 | CN(C)CCCn1c(/C=C/c2ccccc2Br)nc2cc(Cl)ccc2c1=O | 8.1 | 12.6 | 7.49 | 13.1 | –
9 | CN(C)CCCn1c(/C=C/c2cccc(O)c2)nc2cc(Cl)ccc2c1=O | > 20 | > 20 | 10.5 | > 20 | –
10 | CN(C)CCn1c(/C=C/c2cccc(O)c2)nc2ccccc2c1=O | > 20 | > 20 | > 20 | > 20 | –
11 | CN(C)CCCn1c(/C=C/c2ccc(Cl)cc2Cl)nc2cc(Cl)ccc2c1=O | 8.58 | 5.75 | 13.3 | 12.9 | –
12 | CN(C)CCCn1c(/C=C/c2ccc(Cl)cc2Cl)nc2ccccc2c1=O | 4.2 | 3.89 | 5.86 | 7.15 | Activity (MGC-803 [5]): 20.64%; Activity (MGC-803 [6]): 29.35%; Activity (MGC-803 [7]): 54.16%; Activity (MGC-803 [8]): 11.4%; Activity (MGC-803 [9]): 5.09%; Activity (MGC-803 [10]): 12.83%; Activity (MGC-803 [11]): 34.55%; Activity (MGC-803 [12]): 31.98%
13 | CN(C)CCCn1c(/C=C/c2ccc(F)cc2)nc2cc(Cl)ccc2c1=O | > 20 | > 20 | > 20 | > 20 | –
14 | CN(C)CCn1c(/C=C/c2ccc(Cl)cc2)nc2ccccc2c1=O | > 20 | > 20 | > 20 | > 20 | –
15 | CCCCn1c(/C=C/c2ccc(OC)c(OC)c2)nc2ccccc2c1=O | > 20 | > 20 | > 20 | > 20 | –
16 | CCCCn1c(/C=C/c2cccc([N+](=O)[O-])c2)nc2ccccc2c1=O | > 20 | > 20 | > 20 | > 20 | –
17 | CN(C)CCn1c(/C=C/c2ccccc2Br)nc2ccccc2c1=O | > 20 | > 20 | > 20 | > 20 | –
18 | CCCCn1c(/C=C/c2ccc(Cl)cc2Cl)nc2ccccc2c1=O | > 20 | > 20 | > 20 | > 20 | –
19 | COc1cc2nc(/C=C/c3ccc4c(c3)OCO4)n(CCCN(C)C)c(=O)c2cc1OC | – | – | – | > 20 | –
20 | CN(C)CCCn1c(/C=C/c2ccc(Cl)cc2)nc2ccccc2c1=O | > 20 | > 20 | > 20 | > 20 | –

Row | SMILES | IC50 (HepG2) [µM] | IC50 (MGC-803 [1]) [µM] | IC50 (NCI-H460) [µM] | IC50 (A-375) [µM] | also measured
21 | COc1cc2nc(/C=C/c3ccc([N+](=O)[O-])cc3)n(CCCN(C)C)c(=O)c2cc1OC | – | – | – | > 20 | –
22 | CN(C)CCCn1c(/C=C/c2ccc(Cl)cc2)nc2cc(Cl)ccc2c1=O | 6.43 | 6.88 | 7.72 | 14.1 | –
23 | CN(C)CCn1c(/C=C/c2ccc3c(c2)OCO3)nc2ccccc2c1=O | > 20 | > 20 | > 20 | > 20 | –
24 | CN(C)CCCn1c(/C=C/c2ccc(F)cc2)nc2ccccc2c1=O | > 20 | > 20 | > 20 | > 20 | –
25 | COc1ccc(/C=C/c2nc3cc(OC)c(OC)cc3c(=O)n2CCCN(C)C)cc1OC | – | – | – | > 20 | –
26 | CN(C)CCn1c(/C=C/c2ccc(Cl)cc2Cl)nc2ccccc2c1=O | > 20 | > 20 | > 20 | > 20 | –
27 | CCCCn1c(/C=C/c2ccc(Cl)cc2)nc2ccccc2c1=O | > 20 | > 20 | > 20 | > 20 | –
28 | COc1cc2nc(/C=C/c3ccccc3Br)n(CCCN(C)C)c(=O)c2cc1OC | – | – | – | > 20 | –
29 | CN(C)CCCn1c(/C=C/c2ccc([N+](=O)[O-])cc2)nc2cc(Cl)ccc2c1=O | 7.41 | 8.28 | 5.55 | 10.3 | –
30 | CCCCn1c(/C=C/c2ccc(F)cc2)nc2ccccc2c1=O | > 20 | > 20 | > 20 | > 20 | –
31 | CN(C)CCCn1c(/C=C/c2ccc3c(c2)OCO3)nc2cc(Cl)ccc2c1=O | > 20 | > 20 | > 20 | > 20 | –
32 | CN(C)CCCn1c(/C=C/c2cccc([N+](=O)[O-])c2)nc2cc(Cl)ccc2c1=O | 6.13 | 4.14 | 5.83 | 14 | –
33 | CCCCn1c(/C=C/c2ccc3c(c2)OCO3)nc2ccccc2c1=O | > 20 | > 20 | > 20 | > 20 | –
34 | CN(C)CCCn1c(/C=C/c2cccc(O)c2)nc2ccccc2c1=O | 6.1 | > 20 | > 20 | > 20 | –
35 | COc1cc2nc(/C=C/c3ccc(Cl)cc3Cl)n(CCCN(C)C)c(=O)c2cc1OC | 6.45 | 5.92 | 6.37 | 12.7 | –
36 | COc1cc2nc(/C=C/c3cccc(O)c3)n(CCCN(C)C)c(=O)c2cc1OC | – | – | – | > 20 | –
37 | CN(C)CCn1c(/C=C/c2ccc([N+](=O)[O-])cc2)nc2ccccc2c1=O | > 20 | > 20 | > 20 | > 20 | –
38 | CCCCn1c(/C=C/c2ccc([N+](=O)[O-])cc2)nc2ccccc2c1=O | > 20 | > 20 | > 20 | > 20 | –
39 | CN(C)CCn1c(/C=C/c2cccc([N+](=O)[O-])c2)nc2ccccc2c1=O | > 20 | > 20 | > 20 | > 20 | –
40 | COc1cc2nc(/C=C/c3cccc([N+](=O)[O-])c3)n(CCCN(C)C)c(=O)c2cc1OC | – | – | – | > 20 | –

Source: ChEMBL document CHEMBL3414503, “Distinct novel quinazolinone exhibits selective inhibition in MGC-803 cancer cells by dictating mutant p53 function” (Eur J Med Chem, 2015)
